MPTP inh = mitochondrial permeability transition pore inhibitors, primary screen, biochemical, isolated mouse mitochondria, absorbance; inhibition, % at 10 µM; actives 1.4% (n = 360,000); Ca2+ swelling absorbance, 30 min; AID 602449, 2012;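 active = inhibition of 50% or more, scaled per plate between neutral and stimulator controls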
EBI2 block = EBI2 receptor antagonists, beta-arrestin recruitment, primary screen, cell-based, luminescence, 7a,25-OHC stimulation, uHTS; actives 0.81% (n = 360,000); G-protein coupled receptor 183 (Homo sapiens), P32249; 7a,25-OHC stimulated; inhibition, % at 5 µM; in the data active = inhibition above about 38%;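 note: enzyme fragment complementation signal reports receptor beta-arrestin coupling in cells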
Target sequence (P32249 whole entry, looked up, the tested form may be a part): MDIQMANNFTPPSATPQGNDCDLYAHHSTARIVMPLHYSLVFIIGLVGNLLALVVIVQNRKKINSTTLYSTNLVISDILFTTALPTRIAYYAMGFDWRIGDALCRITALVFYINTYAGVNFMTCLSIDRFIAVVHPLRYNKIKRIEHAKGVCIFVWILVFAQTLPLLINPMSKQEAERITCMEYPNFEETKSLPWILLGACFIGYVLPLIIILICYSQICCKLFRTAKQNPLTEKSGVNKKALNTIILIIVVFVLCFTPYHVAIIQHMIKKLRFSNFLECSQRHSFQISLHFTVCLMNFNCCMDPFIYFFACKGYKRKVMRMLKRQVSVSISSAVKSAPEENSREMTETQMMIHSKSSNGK
GRIN3A LBD mod = binders of NR3A ligand-binding domain, primary screen, biophysical, differential scanning fluorimetry, uHTS. Glutamate receptor ionotropic, NMDA 3A (GRIN3A) ligand-binding domain. NR3A LBD differential scanning fluorimetry, Tm shift; 0% = protein alone, 100% = glycine-bound protein. Tm shift relative to glycine control, % at 25 µM. actives 2.5% (n = 340,000). AID 1259313, 2017;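 active = melting temperature shift of at least 10% of the positive control shift, at one fixed dose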
SENP1 FRET inh = human SENP1 catalytic domain inhibitors, primary screen, biochemical, FRET, uHTS. recombinant SENP1 catalytic domain, CyPet-SUMO1-YPet FRET cleavage. inhibition, % at 10 µM. actives 0.21% (n = 360,000). AID 624204, 2012;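 active = inhibition at least 30% at 10 µM, raw YFP signal under a set limit, fluorescence ratio 0.5 to 1.5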
Target sequence (Q9P0U3 419-644 limits assumed): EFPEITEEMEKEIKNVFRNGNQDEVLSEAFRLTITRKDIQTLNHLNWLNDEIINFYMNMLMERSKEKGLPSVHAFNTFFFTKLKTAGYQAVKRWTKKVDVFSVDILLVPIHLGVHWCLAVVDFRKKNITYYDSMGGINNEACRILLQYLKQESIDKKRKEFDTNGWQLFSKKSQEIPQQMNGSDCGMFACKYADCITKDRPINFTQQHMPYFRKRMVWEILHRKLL
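Assay system – human recombinant His6-tagged SENP1 catalytic domain enzyme · Input – SENP1 enzyme, 20 pM final · Buffer or medium – Tris pH 8 buffer plus EDTA, NaCl, BME, BSA, NP40, catalase · Schedule – 50 min reaction at room temperature · Technique – FRET read of cyan and yellow fluorescence · Control set – no-enzyme wells low, DMSO-plus-enzyme wells high control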
Of the large screens only hits and unclear results are named; the others gave an inactive call. This is a sample that favours compounds with a hit; in the whole collection about 4.4% have one here.

CC(=O)NC1C(=O)N(CCN2CCOCC2)c2ccc(Br)cc21 (stereo unspecified)	GRIN3A LBD mod 18
CCc1ccc(NC(=O)COc2ccc(/C=C(/C#N)c3nc4ccccc4[nH]3)cc2OC)cc1	GRIN3A LBD mod 30
COC(=O)CSc1nc2c(cnn2-c2ccc(Cl)cc2)c(=O)[nH]1	none
Cc1ccccc1COc1ccc(/C=N/NC(=O)c2nnn(-c3nonc3N)c2CN2CCC(C)CC2)cc1	GRIN3A LBD mod 87
CCc1ccc(NC(=S)NCc2ccccc2)cc1	none
N#CCCN(C(=O)COC(=O)CCc1nc2ccccc2c(=O)[nH]1)c1ccccc1F	GRIN3A LBD mod 13
Cc1cc(C)n(CC(=O)NNC(=O)COc2ccc(Cl)cc2Cl)n1	none
Oc1c(/C=C/C=C/C=Nc2ccccc2)sc(=S)n1Cc1ccccc1	GRIN3A LBD mod 10
O=C(Nc1ccc(Nc2ccccc2)cc1)c1ccc(Br)cc1	GRIN3A LBD mod 36
COc1ccc(C2CCCN2C(=O)Nc2ccc(C)c(C)c2)cc1OC (stereo unspecified)	EBI2 block 51
COc1ccc(O)c(/C=C2/SC(=S)N(Cc3ccccc3)C2=O)c1	GRIN3A LBD mod 16
O=C(Nc1ccc(Cl)cc1)c1ccc2c(c1)OCO2	none
CN(C)S(=O)(=O)N1CCC(Oc2ccc(C(=O)NCCc3cscn3)cc2)CC1	GRIN3A LBD mod 12.6
COc1ccc(Nc2ccnc3ccccc23)cc1	none
O=C1[C@H]2[C@@H](c3ccc(Cl)cc3)N3C(=O)N(c4cccc(F)c4)C(=O)[C@@]3(Cc3ccc(Cl)cc3)[C@H]2C(=O)N1C1CCCCC1	GRIN3A LBD mod 13.8
O=C(CSCc1cccc(Br)c1)N/N=C/c1ccc2c(c1)OCO2	none
COc1cc(/C=C2\SC(=S)N(CCCCC(=O)O)C2=O)ccc1OS(=O)(=O)c1ccc(C)cc1	GRIN3A LBD mod 31
CCOc1ccc(S(=O)(=O)N2CCCC(C(=O)NC3CC3)C2)cc1Cl (stereo unspecified)	none
O=C(c1cnn2c(C(F)(F)F)cc(-c3ccco3)nc12)N1CCCCCC1	GRIN3A LBD mod 11
Oc1ccc(/C=N/Nc2ccnc3cc(Cl)ccc23)cc1O	GRIN3A LBD mod 21
COc1ccc(C(=O)/C=C/c2cn(CN3CCN(C)CC3)c3ccccc23)cc1	GRIN3A LBD mod 36
Cc1ccccc1Oc1ccc2c(c1)[C@@H]1C[C@H](N(C)C(=O)c3ccco3)[C@H]([C@H](C)O)C(=O)N1CC2	none (no result: GRIN3A LBD mod)
CC1(C)CC(=O)C2=C(C1)Nc1ncnn1C2c1cccs1 (stereo unspecified)	none
COc1cc(N2CCCC2)c(OC)cc1/C=C(/C#N)c1ccc(F)cc1	none
COc1cccc(C(=O)Nc2cccc(OCC(=O)c3ccccc3)c2)c1	none
O=C(C[C@H]1C/C=C\CC[C@H](Cc2ccc(F)cc2)C(=O)OC[C@@H](Cc2c[nH]c3ccccc23)NC1=O)NCCO	none
CCC(=O)N1CCN=C1SCc1c(F)cccc1Cl	none
CC(=O)c1cccc(NC(=O)C(C)OC(=O)c2cc(C)oc2C)c1 (stereo unspecified)	none
O=C1c2ccccc2CCC12N=NCC2c1ccc(Br)cc1 (stereo unspecified)	GRIN3A LBD mod 11
CC1(C(=O)NS(=O)(=O)c2cccs2)CCN1C(=O)C1(c2ccc(Cl)cc2)CCC1 (stereo unspecified)	none (no result: GRIN3A LBD mod)
OCCCCc1nccc2c1[nH]c1ccccc12	GRIN3A LBD mod 12
C=CCN(c1ccccc1)S(=O)(=O)c1ccc2c(c1)N(C(C)=O)CCO2	none
CCC(=O)Nc1cccc(NC(=S)NC(=O)c2ccccc2Cl)c1	GRIN3A LBD mod 17
O=C(CCN1C(=O)/C(=C\c2ccccc2)SC1=S)NNC(=O)c1ccccc1O	GRIN3A LBD mod 11.9
COC(=O)CSc1nc(N)c2c3c(sc2n1)C(c1ccccc1)SC(c1ccccc1)C3 (stereo unspecified)	EBI2 block 55.4
Cn1c(N)c(C(=O)COC(=O)/C=C/c2ccc(Cl)c(Cl)c2)c(=O)n(C)c1=O	GRIN3A LBD mod 17
CNC(=O)C(=O)NCCN1CCN(S(=O)(=O)c2ccc3ccccc3c2)CC1	none
COc1ccc(-c2csc(NC(=O)CN3C(=O)CCC3=O)n2)cc1	none
CC(C)c1ccc(NC2CCCN(C(=O)c3ccnc(Cl)c3)C2)cc1 (stereo unspecified)	none
COc1ccc(N=C2S/C(=C\c3ccc(N4CCOCC4)o3)C(=O)N2CCc2c[nH]c3ccccc23)cc1	EBI2 block 81 (no result: GRIN3A LBD mod)
O=C(COC(=O)CCc1nc2ccccc2c(=O)[nH]1)NC(=O)NC1CCCC1	GRIN3A LBD mod 12
Cc1ccc(NC(=O)CSc2nc3ccc(Nc4nc(N5CCOCC5)nc(N5CCOCC5)n4)cc3s2)cc1	GRIN3A LBD mod 15
Cc1cccc(OCC(=O)Nc2ccc(NC(=O)c3ccccc3)cc2)c1	GRIN3A LBD mod 12
Cc1oc(C(C)(C)C)cc1C(=O)N1CCN(C(c2ccccc2)c2ccccc2)CC1	none
Cc1c(Cl)c([N+](=O)[O-])nn1CCCC(=O)Nc1cccc(Cl)c1Cl	none
Cc1ccccc1COc1ccc(/C(O)=C2/C(=O)C(=O)N(CCCn3ccnc3)C2c2ccco2)cc1 (stereo unspecified)	none
CCOC(=O)c1c(NC(=O)CSc2nnnn2-c2ccccc2)sc2c1CCC(C)C2 (stereo unspecified)	GRIN3A LBD mod 17
CCC(C)Nc1nc(C)nc2c1oc1ccccc12 (stereo unspecified)	none
O=C(O)c1sccc1S(=O)(=O)N1CCOCC1	GRIN3A LBD mod 11
CCc1cc2c(=O)[nH]c(N3CCCC3)nc2s1	none
COc1cc(/C=N/NC(=O)c2cccs2)ccc1O	none
COC(=O)c1ccc(C)c(NC(=S)NCc2ccc(Cl)cc2)c1	none
CCCC(=O)NNC(=O)CCC(=O)NCc1ccccc1	none
O=C(COC(=O)C1(c2ccc(Cl)cc2)CCCC1)NCc1ccco1	none
Cc1[nH]nc(SCC(=O)Nc2ccc(C#N)cc2)c1[N+](=O)[O-]	GRIN3A LBD mod 31
CCCCCCCCCCOC(=O)Cn1c(COc2ccc(Cl)cc2)[n+](C)c2ccccc21	GRIN3A LBD mod 21
O=C(OC(C(=O)Nc1ccc(Cl)c(C(F)(F)F)c1)c1ccccc1)C1=COCCO1 (stereo unspecified)	GRIN3A LBD mod 13
Cc1c(Cc2ccccc2)sc(/N=C/c2c(O)ccc3ccccc23)c1C(N)=O	GRIN3A LBD mod 12
COCCCn1c(=O)c2sccc2n2c(CCCC(=O)NCc3ccccc3)nnc12	none
Cc1cc(C(=O)OCC(=O)Nc2cccc(S(=O)(=O)N(C)C)c2)c2ccccc2n1	none

Screening data as filed in PubChem BioAssay.
